Rows were chosen to be rich in hits. Some 1.9% of all compounds tested hit in one or more screens of this group.
MC4R antag cAMP – blocks human MC4R cAMP signaling. MC4R-expressing cells, MTII-stimulated cAMP, LANCE TR-FRET. AID 540295. 360,000 tested, 0.48% active. inhibition, % at 6.5 µM. P32245;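 active means inhibition above its plate's cutoff, the mean of tested wells on that plate plus 3 SD, cut at about 29% in these data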;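 further: 0% = Melanotan II alone and 100% = Melanotan II plus saturating MCL0020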
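Test system: U2OS cells stably expressing human melanocortin 4 receptor (MC4R); also added: Melanotan II challenge; compound: 6.5 µM single dose; timing: 30-min compound preincubation, 1-h Melanotan II challenge, 1-h detection, room temperature; signal: Eu-cAMP/anti-cAMP TR-FRET, emission 671 nm; repeats: one well per compound, no replicates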
NTR1 ag – NTR1 (human) agonism; activation, % at 20 µM; 330,000 tested, 0.17% active; NTR1-U2OS beta-arrestin-GFP spot imaging, agonist mode;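 active means activation at or above 40% of the spot to cytoplasm intensity ratio, with at least 20 cells analyzed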;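 further: 0% = DMSO without peptide and 100% = 100 nM NTR1 peptide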
TLR9-MyD88 inh – TLR9-MyD88 interaction inhibition | Q9NR96+Q99836 | CHO BLA complementation TLR9-MyD88, CCF4 FRET ratio | inhibition, % at 4.98 µM | 340,000 tested, 0.21% active;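 active means inhibition above the mean over all tested compounds plus 3 SD, cut at about 21% in these data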;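 further: 0% = DMSO only wells and 100% = clavulanate BLA inhibitor control wells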
TLR4-MyD88 BLA – blocks binding of human TLR4 to MyD88 | O00206+Q99836 | HeLa CL3-4 TLR4/MyD88 BLA complementation, FRET ratio | inhibition, % at 8.4 µM | 200,000 tested, 0.18% active | AID 861; in the data active means inhibition above about 25%;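 further: 0% = vehicle and 100% = reference inhibitor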
MC4R barr agon – activates human MC4R beta-arrestin recruitment | P32245 | U2OS MC4R beta-arrestin complementation, luminescence; percent of melanotan II response, DMSO zero | activation, % at 8.9 µM | 360,000 tested, 0.98% active;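 active means activation above a per-plate cutoff, the mean activation of sample wells on that plate plus 3 SD, cut at about 8% in these data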
NOD2 RIPK2 PPI – inhibitors of human NOD2-RIPK2 interaction. O43353. CHO BLA complementation NOD2-RIPK2, CCF4 ratio. inhibition, % at 4.98 µM. 360,000 tested, 0.38% active; in the data active means inhibition above about 21%;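 further: 0% = vehicle only and 100% = reference blocker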
MC4R barr conf – human MC4R beta-arrestin agonism confirmation | U2OS MC4R beta-arrestin recruitment, luminescence; scaled DMSO 0%, Melanotan II 100% | activation, % at 8.9 µM | 2,400 tested, 31% active | AID 602192 | shares compounds with MC4R barr agon;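 active means mean activation across replicates above the hit cutoff set in the earlier primary screen, cut at about 8% in these data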
MOR DOR agonist – activates mu-delta opioid heterodimer, MC4R agonist counter-screen; shares compounds with MC4R barr agon; U2OS PathHunter beta-arrestin, beta-gal luminescence; percent of deltorphin B response, DMSO zero; activation, % at 9.2 µM; 2,400 tested, 5.8% active; AID 602194;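 active means mean activation across replicates exceeds the hit threshold derived in the earlier primary screen, cut at about 18% in these data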;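 further: 100% = deltorphin B at 0.9 µM final and 0% = DMSO alone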
Target sequence (P35372 whole entry, looked up): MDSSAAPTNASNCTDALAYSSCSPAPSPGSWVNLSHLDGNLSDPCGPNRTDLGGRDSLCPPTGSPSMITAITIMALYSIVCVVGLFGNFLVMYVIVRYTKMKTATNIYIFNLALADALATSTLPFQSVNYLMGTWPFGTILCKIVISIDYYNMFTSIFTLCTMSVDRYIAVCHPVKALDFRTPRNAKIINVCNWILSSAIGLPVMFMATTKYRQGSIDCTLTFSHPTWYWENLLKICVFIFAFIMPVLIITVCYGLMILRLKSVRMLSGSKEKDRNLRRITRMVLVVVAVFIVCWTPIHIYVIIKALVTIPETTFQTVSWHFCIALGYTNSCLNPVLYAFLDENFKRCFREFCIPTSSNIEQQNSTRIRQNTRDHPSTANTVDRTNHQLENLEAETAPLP
Target sequence (P41143 whole entry, looked up): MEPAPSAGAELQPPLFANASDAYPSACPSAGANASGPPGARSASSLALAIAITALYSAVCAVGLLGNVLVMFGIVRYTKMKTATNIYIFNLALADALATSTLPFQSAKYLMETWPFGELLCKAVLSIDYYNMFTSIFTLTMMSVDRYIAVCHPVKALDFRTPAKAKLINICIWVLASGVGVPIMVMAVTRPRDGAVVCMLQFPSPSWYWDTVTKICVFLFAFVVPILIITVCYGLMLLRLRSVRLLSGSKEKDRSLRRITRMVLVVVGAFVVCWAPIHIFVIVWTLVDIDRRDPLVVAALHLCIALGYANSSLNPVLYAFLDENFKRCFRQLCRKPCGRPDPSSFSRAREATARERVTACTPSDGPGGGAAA
* = called active by the depositor; x = no result given.

SMILES | MC4R antag cAMP | NTR1 ag | TLR9-MyD88 inh | TLR4-MyD88 BLA | MC4R barr agon | NOD2 RIPK2 PPI | MC4R barr conf | MOR DOR agonist
O=C1OC(c2ccccc2)(c2ccc(O)cc2)c2ccccc21 (stereo not drawn) | 4 | x | 1 | x | 55* | -4 | 48* | 4
Cc1cc(N2CCN(C(=O)c3ccco3)CC2)n2nc(-c3cccc(Cl)c3)cc2n1 | -7 | 10 | 6 | -10 | 26* | -9 | 31* | 7
C=CCC[C@H](Cc1ccc(F)cc1)C(=O)OC[C@H](Cc1c[nH]c2ccccc12)NC(=O)[C@@H](CC=C)CC(=O)N[C@@H](CO)Cc1ccccc1 | 8 | 2 | 11 | x | 24* | -11 | 15* | 9
O=C(CCCCCn1c(=S)[nH]c2ccc(N3CCOCC3)cc2c1=O)NCc1ccc(Cl)cc1 | 13 | 13 | 1 | -5 | 10* | 7 | 2 | 3
NC(=O)c1ccc(NC(=O)COC(=O)c2ccccc2Nc2ccccc2)cc1 | 2 | -1 | 3 | 6 | -3 | 7 | x | x
CCc1cc(C(=O)Cc2cnn(-c3ccccc3)c2)c(O)cc1O | -7 | 10 | -16 | -10 | 22* | -9 | 8 | 5
NC(CCc1ccccc1)c1csc(NC(=O)Nc2ccccc2Oc2ccccc2)n1 (stereo not drawn) | 12 | x | x | x | 18* | 7 | 4 | 25*
CCN(CC)S(=O)(=O)c1ccc(C)c(NC(=O)CSc2ncc(C(F)(F)F)cc2Cl)c1 | 13 | 1 | 7 | -6 | 9.8* | -8 | 6 | 4
Cc1cc[n+](CC(=O)c2ccc(NC(=O)c3ccccc3)cc2)cc1 | 6 | 0 | -3 | -11 | 0 | -5 | x | x
Cc1cccc(OCC(=O)Nc2ccc3c4c(cccc24)CC3)c1C | -1 | -1 | 20 | 9 | 31* | -5 | 2 | 4
O=C(COC(=O)c1ccc2c(c1)C(=O)N(CCc1ccccc1)C2=O)Nc1ccc(OC(F)F)cc1 | 11 | 6 | -1 | -17 | 13* | 6 | 10* | 6
Cc1ccc(-c2cc(C(=O)N/N=C/c3c(C)nn(C)c3C)c3ccccc3n2)cc1C | 10 | 12 | 0 | -4 | 11* | 5 | 9.3* | 4
C=CCC[C@H](Cc1ccc(F)cc1)C(=O)OC[C@@H](NC(=O)[C@@H](CC=C)CC(=O)N(CCO)Cc1ccccc1)C(C)(C)C | 10 | 9 | -7 | x | -1 | 2 | x | x
O=C1CSC(c2ccncc2)N1Cc1ccccc1 (stereo not drawn) | -2 | 4 | 2 | -6 | -1 | -9 | x | x
Cc1ccccc1CSc1nnc([C@@H]2CCCN2)o1 | 9 | 1 | 9 | x | 3 | 10 | x | x
CCCc1nnc(NC(=O)C2CC(=O)N(C3CCCC3)C2)s1 (stereo not drawn) | 4 | 1 | -16 | x | -1 | -11 | x | x
O=C(Nc1cccnc1)OC1CCCC1 | 0 | 0 | 3 | 5 | -1 | 5 | x | x
CCOc1cc(/C=N\NC(=O)c2ccc(NC(=O)C(C)(C)C)cc2)ccc1OC(=O)c1cccc(C)c1 | 4 | 4 | -2 | -11 | 18* | -13 | 4 | 5
O=C(COn1nnc2ccc(Cl)cc21)NC12CC3CC(CC(C3)C1)C2 | 6 | 0 | -9 | 1 | 13* | 11 | 4 | 12
Cc1ccc(S(=O)(=O)N(C)C[C@@H]2Oc3ncc(C#CCC(C)C)cc3C(=O)N([C@H](C)CO)C[C@H]2C)cc1 | -6 | x | -7 | x | 3 | -3 | x | x
CC(=O)c1ccc(Nc2nc(C(N)Cc3ccc(Cl)cc3)cs2)cc1 (stereo not drawn) | 3 | x | x | x | 4 | -16 | x | x
Cc1ccc(-n2nc3c(=O)n(CC(=O)NCCc4cccs4)nc(C)c3c2C)cc1 | 9 | 0 | 3 | x | 0 | 2 | x | x
O=S(=O)(Nc1ccc(-c2ccccc2)cc1)c1ccccc1 | 5 | x | -2 | x | 14* | -8 | 6 | 7
CC(=O)c1cccc(CN2CCc3ccc(NC(=O)C4CCCO4)cc3C2)c1 (stereo not drawn) | 21 | 0 | -5 | x | -2 | -3 | x | x
CCCc1cnc(Nc2nc(C(N)Cc3ccc(C(F)(F)F)cc3)cs2)nc1 (stereo not drawn) | 27 | x | x | x | 15* | 9 | 14* | 6
SMILES | MC4R antag cAMP | NTR1 ag | TLR9-MyD88 inh | TLR4-MyD88 BLA | MC4R barr agon | NOD2 RIPK2 PPI | MC4R barr conf | MOR DOR agonist
O=c1c(C(c2ccccc2)c2c(O)nc3n(c2=O)CCS3)c(O)nc2n1CCS2 | 18 | 0 | 1 | 2 | 0 | -4 | x | x
Cc1ccc(C(=O)NC(=S)Nc2ccc(NC(=O)c3cccc(Cl)c3)cc2)cc1 | 5 | 15 | 0 | 10 | 12* | -6 | 13* | 8
COc1ccc(-c2cnc3c(NC(C)=O)cc(-c4ccc(C(=O)N5CCOCC5)cc4)cn23)cc1OC | 3 | x | x | x | 11* | 1 | 9.4* | 3
C[N+](C)(CCOc1ccccc1)Cc1ccccc1 | 9 | x | -3 | x | -1 | -1 | x | x
Cc1cc(N2CCN(c3nc(-c4ccc([N+](=O)[O-])cc4)cs3)CC2)c2ccccc2n1 | 12 | 2 | -3 | 6 | 19* | -5 | 11* | 7
COc1cccc(CNC(=O)c2cc3c(C)nc4ccccc4c3o2)c1 | 14 | 6 | 11 | 2 | 0 | 0 | x | x
O=C(CCCCCN1C(=O)c2cccc([N+](=O)[O-])c2C1=O)Nc1ccccc1F | 10 | 0 | -1 | x | 0 | -3 | x | x
O=C(CSc1nnc(CNC(=O)c2ccccc2F)o1)NC1CCCC1 | 0 | -1 | 8 | x | -2 | -4 | x | x
CCCN1CCC(NC(=O)Cc2cccc(C)c2)CC1 | -4 | 0 | -6 | x | 0 | -12 | x | x
COc1cc2c(cc1NC(=O)CN(C)Cc1cccc(OC)c1OC)oc1ccccc12 | 22 | 5 | -8 | -8 | 0 | 1 | x | x
COc1ccc(-c2ccc3c(c2)S(=O)(=O)c2cccc(C(=O)NCc4cc(C)oc4C(F)(F)F)c2C3=O)cc1OC | 12 | 5 | 9 | x | 12* | 10 | 27* | 12
Cc1occc1-c1nnc(SCC(=O)Nc2nc(C(C)(C)C)cs2)o1 | 21 | 4 | -17 | 6 | 12* | -6 | 4 | 6
O=C(Nc1ccc2ccccc2c1)c1ccc(Cl)cc1Cl | 16 | 11 | 4 | x | 12* | 9 | 2 | 5
COc1ccccc1-c1cc(C(=O)Nc2cc(C)nn2-c2ccccc2)no1 | 2 | 2 | -8 | -9 | 9.9* | 5 | -2 | 5
Cc1cc(NC(=O)c2noc3c2CCCCC3)nn1Cc1ccc(Cl)cc1 | 2 | 5 | 2 | 14 | 12* | -1 | 3 | 5
CCOc1ccc2nc(NC(=O)CS(=O)(=O)c3ccc(C)cc3)sc2c1 | -10 | 2 | 2 | -1 | 11* | -5 | 5 | 8
CC(Cc1ccccc1)N/C=C1\CC(=O)NC1=O (stereo not drawn) | 6 | 0 | 7 | -5 | 0 | 8 | x | x
COc1ccc(-c2cnc3c(NC(C)=O)cc(-c4cc(F)ccc4OC)cn23)cc1OC | -19 | x | x | x | 19* | -12 | 27* | 2
